Source: ChEMBL document CHEMBL3627597, “Synthesis of Fluorine-Containing Phosphodiesterase 10A (PDE10A) Inhibitors and the In Vivo Evaluation of F-18 Labeled PDE10A PET Tracers in Rodent and Nonhuman Primate” (J Med Chem, 2015)

Legend:
Homo sapiens [1] = species: Homo sapiens; assay: Selectivity ratio of IC50 for recombinant human PDE3B to IC50 for recombinant human PDE10A
Homo sapiens [2] = species: Homo sapiens; assay: Selectivity ratio of IC50 for recombinant human PDE3A to IC50 for recombinant human PDE10A
Homo sapiens [3] = species: Homo sapiens; assay: Selectivity ratio of IC50 for recombinant human PDE4B to IC50 for recombinant human PDE10A
[4] = molecular target: cGMP-inhibited 3',5'-cyclic phosphodiesterase 3B (Homo sapiens, UniProt Q13370); assay: Inhibition of recombinant human PDE3B assessed as reduction of [3H]-cAMP hydrolysis preincubated for 5 mins followed by [3H]-cAMP addition measured after 20 mins by scintillation proximity assay
Chain of cGMP-inhibited 3',5'-cyclic phosphodiesterase 3B (Q13370 whole entry): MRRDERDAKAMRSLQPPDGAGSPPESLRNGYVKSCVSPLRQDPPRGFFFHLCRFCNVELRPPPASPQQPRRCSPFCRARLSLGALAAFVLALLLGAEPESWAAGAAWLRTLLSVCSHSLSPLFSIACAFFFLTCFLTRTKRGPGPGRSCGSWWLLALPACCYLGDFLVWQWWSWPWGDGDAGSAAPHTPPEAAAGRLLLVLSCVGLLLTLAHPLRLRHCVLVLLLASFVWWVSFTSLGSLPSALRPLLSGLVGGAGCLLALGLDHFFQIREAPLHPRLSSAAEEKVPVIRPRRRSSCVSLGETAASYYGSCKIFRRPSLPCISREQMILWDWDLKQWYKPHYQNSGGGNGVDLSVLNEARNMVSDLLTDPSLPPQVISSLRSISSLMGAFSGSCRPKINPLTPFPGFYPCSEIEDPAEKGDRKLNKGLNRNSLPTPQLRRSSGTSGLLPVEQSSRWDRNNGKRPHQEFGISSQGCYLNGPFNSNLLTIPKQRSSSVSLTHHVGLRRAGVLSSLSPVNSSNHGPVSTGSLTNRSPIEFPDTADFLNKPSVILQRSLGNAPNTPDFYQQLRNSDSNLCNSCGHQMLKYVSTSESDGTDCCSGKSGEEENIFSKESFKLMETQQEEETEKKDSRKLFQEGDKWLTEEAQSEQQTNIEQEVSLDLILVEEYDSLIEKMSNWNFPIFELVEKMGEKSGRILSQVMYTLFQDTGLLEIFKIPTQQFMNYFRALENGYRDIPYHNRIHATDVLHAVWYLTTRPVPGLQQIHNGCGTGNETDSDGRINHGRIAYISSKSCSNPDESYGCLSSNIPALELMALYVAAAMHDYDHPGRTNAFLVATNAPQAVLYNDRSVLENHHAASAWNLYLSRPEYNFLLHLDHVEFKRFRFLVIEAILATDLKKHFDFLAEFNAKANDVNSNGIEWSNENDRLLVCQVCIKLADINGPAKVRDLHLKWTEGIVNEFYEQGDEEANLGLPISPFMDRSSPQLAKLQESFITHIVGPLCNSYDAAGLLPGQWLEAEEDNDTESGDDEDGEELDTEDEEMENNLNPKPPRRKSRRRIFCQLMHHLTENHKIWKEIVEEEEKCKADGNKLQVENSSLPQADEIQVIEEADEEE
Outline: (§1)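 Recombinant human PDE with [3H]cAMP scintillation proximity assay. Enzyme used at a level within the linear range. Inhibitor (DMSO serial dilutions) plus enzyme held 5 min on ice, then [3H]cAMP added at 1/3 Km (1.48 kBq/mL), 20 min on ice (~30% turnover). Stopped with yttrium silicate SPA beads; settled 1.5 h at rt and counted. IC50 from one-site nonlinear fit, at least two independent runs, ± SD.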

[5] = molecular target: 3',5'-cyclic-AMP phosphodiesterase 4B (Homo sapiens, UniProt Q07343); assay: Inhibition of recombinant human PDE4B assessed as reduction of [3H]-cAMP hydrolysis preincubated for 5 mins followed by [3H]-cAMP addition measured after 20 mins by scintillation proximity assay; outline: as §1
Chain of 3',5'-cyclic-AMP phosphodiesterase 4B (Q07343 whole entry): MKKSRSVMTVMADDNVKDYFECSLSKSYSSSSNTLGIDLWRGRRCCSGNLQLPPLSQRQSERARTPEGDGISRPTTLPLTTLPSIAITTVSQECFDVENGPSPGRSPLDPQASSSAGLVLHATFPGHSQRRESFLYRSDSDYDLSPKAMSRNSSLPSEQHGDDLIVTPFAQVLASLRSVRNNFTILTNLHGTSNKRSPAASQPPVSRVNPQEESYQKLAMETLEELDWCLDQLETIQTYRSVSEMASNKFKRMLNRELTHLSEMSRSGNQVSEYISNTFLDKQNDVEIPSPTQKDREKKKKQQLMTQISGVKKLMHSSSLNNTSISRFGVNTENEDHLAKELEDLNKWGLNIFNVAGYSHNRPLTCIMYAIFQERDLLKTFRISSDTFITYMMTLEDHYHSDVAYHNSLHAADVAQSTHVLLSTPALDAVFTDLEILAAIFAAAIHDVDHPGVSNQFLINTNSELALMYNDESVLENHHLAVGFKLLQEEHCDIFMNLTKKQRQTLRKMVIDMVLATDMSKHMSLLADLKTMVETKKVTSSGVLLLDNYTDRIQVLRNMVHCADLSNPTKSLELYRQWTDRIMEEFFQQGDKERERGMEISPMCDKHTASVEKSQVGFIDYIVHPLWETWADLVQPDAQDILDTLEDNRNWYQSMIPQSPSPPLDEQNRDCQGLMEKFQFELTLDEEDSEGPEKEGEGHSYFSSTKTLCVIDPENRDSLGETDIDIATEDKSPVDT

[6] = molecular target: cAMP and cAMP-inhibited cGMP 3',5'-cyclic phosphodiesterase 10A (Homo sapiens, UniProt Q9Y233); assay: Inhibition of recombinant human PDE10A assessed as reduction of [3H]-cAMP hydrolysis preincubated for 5 mins followed by [3H]-cAMP addition measured after 20 mins by scintillation proximity assay; outline: as §1
Chain of cAMP and cAMP-inhibited cGMP 3',5'-cyclic phosphodiesterase 10A (Q9Y233 whole entry): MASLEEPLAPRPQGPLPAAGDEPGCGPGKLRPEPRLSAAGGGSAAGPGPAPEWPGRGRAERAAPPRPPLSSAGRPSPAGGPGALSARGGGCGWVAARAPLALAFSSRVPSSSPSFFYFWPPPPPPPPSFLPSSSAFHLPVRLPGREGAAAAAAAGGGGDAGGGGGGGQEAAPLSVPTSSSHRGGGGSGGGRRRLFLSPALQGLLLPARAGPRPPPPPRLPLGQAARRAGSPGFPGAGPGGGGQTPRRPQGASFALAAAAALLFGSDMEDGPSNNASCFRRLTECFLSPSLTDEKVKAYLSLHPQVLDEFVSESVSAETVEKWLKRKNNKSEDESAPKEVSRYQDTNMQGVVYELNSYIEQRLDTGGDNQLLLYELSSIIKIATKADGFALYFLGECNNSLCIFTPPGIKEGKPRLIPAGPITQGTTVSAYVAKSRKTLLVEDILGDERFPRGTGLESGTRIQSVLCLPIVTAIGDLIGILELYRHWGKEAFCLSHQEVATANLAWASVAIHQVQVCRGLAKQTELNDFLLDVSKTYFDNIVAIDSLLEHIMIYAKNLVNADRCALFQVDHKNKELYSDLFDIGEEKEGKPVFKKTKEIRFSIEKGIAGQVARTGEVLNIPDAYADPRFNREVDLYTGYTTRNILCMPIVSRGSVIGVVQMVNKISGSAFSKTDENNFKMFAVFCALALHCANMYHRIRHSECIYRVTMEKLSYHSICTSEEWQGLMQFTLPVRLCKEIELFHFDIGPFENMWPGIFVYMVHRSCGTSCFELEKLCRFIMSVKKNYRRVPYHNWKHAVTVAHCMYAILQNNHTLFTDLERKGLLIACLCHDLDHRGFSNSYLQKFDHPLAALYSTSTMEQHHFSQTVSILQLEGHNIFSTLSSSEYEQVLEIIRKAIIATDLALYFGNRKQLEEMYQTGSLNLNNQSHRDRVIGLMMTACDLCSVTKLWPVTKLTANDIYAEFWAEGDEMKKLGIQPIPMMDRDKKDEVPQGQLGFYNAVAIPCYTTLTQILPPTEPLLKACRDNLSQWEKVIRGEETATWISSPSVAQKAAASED

Homo sapiens [7] = species: Homo sapiens; assay: Selectivity ratio of IC50 for recombinant human PDE4A to IC50 for recombinant human PDE10A
[8] = molecular target: cGMP-inhibited 3',5'-cyclic phosphodiesterase 3A (Homo sapiens, UniProt Q14432); assay: Inhibition of recombinant human PDE3A assessed as reduction of [3H]-cAMP hydrolysis preincubated for 5 mins followed by [3H]-cAMP addition measured after 20 mins by scintillation proximity assay; outline: as §1
Chain of cGMP-inhibited 3',5'-cyclic phosphodiesterase 3A (Q14432 whole entry): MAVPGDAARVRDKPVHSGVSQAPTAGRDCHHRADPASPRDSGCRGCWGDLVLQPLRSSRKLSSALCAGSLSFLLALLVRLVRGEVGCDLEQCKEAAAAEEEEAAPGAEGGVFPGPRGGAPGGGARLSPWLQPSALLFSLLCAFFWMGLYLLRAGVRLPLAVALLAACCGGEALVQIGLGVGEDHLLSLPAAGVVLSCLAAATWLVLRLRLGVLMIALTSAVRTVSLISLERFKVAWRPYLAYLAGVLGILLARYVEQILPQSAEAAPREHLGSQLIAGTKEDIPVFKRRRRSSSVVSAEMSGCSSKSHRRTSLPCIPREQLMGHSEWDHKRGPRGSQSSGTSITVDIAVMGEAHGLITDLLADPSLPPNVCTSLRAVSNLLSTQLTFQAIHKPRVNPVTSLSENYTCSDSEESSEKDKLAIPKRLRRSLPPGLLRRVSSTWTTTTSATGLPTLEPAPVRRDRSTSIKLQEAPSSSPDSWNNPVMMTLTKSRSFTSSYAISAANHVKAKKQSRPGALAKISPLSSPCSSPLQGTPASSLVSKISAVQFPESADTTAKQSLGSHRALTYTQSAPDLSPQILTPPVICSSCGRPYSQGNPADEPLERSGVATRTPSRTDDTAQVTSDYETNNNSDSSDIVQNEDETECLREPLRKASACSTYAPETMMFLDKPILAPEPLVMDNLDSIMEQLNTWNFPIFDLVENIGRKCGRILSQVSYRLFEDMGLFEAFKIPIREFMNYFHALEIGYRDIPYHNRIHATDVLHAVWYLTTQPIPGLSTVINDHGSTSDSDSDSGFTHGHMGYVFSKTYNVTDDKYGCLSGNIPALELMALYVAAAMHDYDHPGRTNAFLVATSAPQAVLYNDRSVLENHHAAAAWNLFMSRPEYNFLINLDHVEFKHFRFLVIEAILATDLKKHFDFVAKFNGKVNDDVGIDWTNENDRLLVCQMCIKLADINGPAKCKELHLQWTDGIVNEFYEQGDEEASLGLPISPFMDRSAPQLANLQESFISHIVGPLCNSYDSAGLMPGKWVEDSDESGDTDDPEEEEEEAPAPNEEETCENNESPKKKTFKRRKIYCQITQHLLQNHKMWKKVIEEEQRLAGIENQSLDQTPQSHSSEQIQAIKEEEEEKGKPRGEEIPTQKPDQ

[9] = molecular target: 3',5'-cyclic-AMP phosphodiesterase 4A (Homo sapiens, UniProt P27815); assay: Inhibition of recombinant human PDE4A assessed as reduction of [3H]-cAMP hydrolysis preincubated for 5 mins followed by [3H]-cAMP addition measured after 20 mins by scintillation proximity assay; outline: as §1
Chain of 3',5'-cyclic-AMP phosphodiesterase 4A (P27815 whole entry): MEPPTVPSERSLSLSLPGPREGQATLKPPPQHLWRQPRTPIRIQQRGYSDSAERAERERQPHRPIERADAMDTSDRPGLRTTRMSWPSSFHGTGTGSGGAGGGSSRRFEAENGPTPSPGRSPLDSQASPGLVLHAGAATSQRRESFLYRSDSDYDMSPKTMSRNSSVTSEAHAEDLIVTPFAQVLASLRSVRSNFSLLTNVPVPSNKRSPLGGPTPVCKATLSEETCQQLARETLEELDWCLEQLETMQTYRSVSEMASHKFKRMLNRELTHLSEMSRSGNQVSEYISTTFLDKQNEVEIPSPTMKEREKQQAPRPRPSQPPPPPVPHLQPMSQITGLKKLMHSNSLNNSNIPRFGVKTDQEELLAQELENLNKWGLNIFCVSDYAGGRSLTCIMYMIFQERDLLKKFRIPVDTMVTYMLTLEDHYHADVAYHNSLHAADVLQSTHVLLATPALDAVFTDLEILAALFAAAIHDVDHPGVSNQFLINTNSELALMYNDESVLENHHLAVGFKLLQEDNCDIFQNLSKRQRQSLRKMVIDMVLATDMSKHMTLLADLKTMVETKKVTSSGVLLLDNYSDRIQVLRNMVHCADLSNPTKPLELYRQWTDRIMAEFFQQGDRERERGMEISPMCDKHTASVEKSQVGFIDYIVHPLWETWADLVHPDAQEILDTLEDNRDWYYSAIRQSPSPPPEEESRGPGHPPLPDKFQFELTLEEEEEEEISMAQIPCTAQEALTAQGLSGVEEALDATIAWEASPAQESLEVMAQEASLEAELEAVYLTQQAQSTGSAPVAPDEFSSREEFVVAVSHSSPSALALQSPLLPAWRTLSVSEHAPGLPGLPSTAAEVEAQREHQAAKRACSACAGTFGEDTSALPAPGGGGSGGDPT

Structure (SMILES)	Ratio IC50 (Homo sapiens [1])	Ratio IC50 (Homo sapiens [2])	Ratio IC50 (Homo sapiens [3])	IC50 [4] [µM]	IC50 [5] [µM]	IC50 [6] [µM]	Ratio IC50 (Homo sapiens [7])	IC50 [8] [µM]	IC50 [9] [µM]
Cn1cc(-c2ccncc2)c(-c2ccc(OCc3cc(F)c4ccccc4n3)cc2)n1	> 210	> 210	> 210	103	6.42	0.00071	> 210	199	8.35
Cn1ncc(-c2ccncc2)c1-c1ccc(OCc2cc(NCCF)c3ccccc3n2)cc1	> 210	> 210	> 210	38.3	1.59	0.00037	> 210	78.8	12.4
Cn1cc(-c2ccncc2)c(-c2ccc(OCc3cc(OCCF)c4ccccc4n3)cc2)n1	> 210	> 210	> 210	7.76	1.77	0.00032	> 210	29.5	1.01
Cn1cc(-c2ccncc2)c(-c2ccc(OCc3ccc4cc(OCCF)ccc4n3)cc2)n1	> 210	> 210	> 210			0.0335	> 210		
Cn1cc(-c2ccncc2)c(-c2ccc(OCc3cc(CF)c4ccccc4n3)cc2)n1	> 210	> 210	> 210	5.68	3.8	0.00068	> 210	7.71	4.09
Cn1cc(-c2ccncc2)c(-c2ccc(OCc3cc(OCCOCCF)c4ccccc4n3)cc2)n1	> 210	> 210	> 210	16.2	0.9	0.00027	> 210	22.9	1.44
Cn1cc(-c2ccncc2)c(-c2ccc(OCc3cc(COCCF)c4ccccc4n3)cc2)n1	> 210	> 210	> 210	4.55	1.77	0.00065	> 210	4.07	2.22
Cn1ncc(-c2ccncc2)c1-c1ccc(OCc2cc(OCCOCCF)c3ccccc3n2)cc1	> 210	> 210	> 210	50.1	11.6	0.00036	> 210	66.4	12.3
Cn1ncc(-c2ccncc2)c1-c1ccc(OCc2cc(COCCF)c3ccccc3n2)cc1	> 210	> 210	> 210	> 1000	4.24	0.00112	> 210	306	4.77
Cn1cc(-c2ccncc2)c(-c2ccc(OCc3cc(NCCF)c4ccccc4n3)cc2)n1	> 210	> 210	> 210	3.48	4.8	0.00052	> 210	3.74	5.97
Cn1cc(-c2ccncc2)c(-c2ccc(OCc3nc4ccccc4cc3OCCF)cc2)n1	> 210	> 210	> 210	19.9	1.04	0.00026	> 210	25.9	1.76
Cn1cc(-c2ccncc2)c(-c2ccc(OCc3ccc4cc(CF)ccc4n3)cc2)n1	> 210	> 210	> 210			> 0.076	> 210		
Cn1ncc(-c2ccncc2)c1-c1ccc(OCc2ccc3cc(F)ccc3n2)cc1	> 210	> 210	> 210	151	0.76	0.00076	> 210	111	9.73
Cn1ncc(-c2ccncc2)c1-c1ccc(OCc2cc(OCCOCCOCCF)c3ccccc3n2)cc1	> 210	> 210	> 210	51.8	7.31	0.00047	> 210	62.2	8.36
Cn1ncc(-c2ccncc2)c1-c1ccc(OCc2cc(-n3cc(CCF)nn3)c3ccccc3n2)cc1	> 210	> 210	> 210	16.2	0.9	0.00498	> 210	0.81	1.86
Cn1ncc(-c2ccncc2)c1-c1ccc(OCc2cc(OCCOCCOCCOCCF)c3ccccc3n2)cc1	> 210	> 210	> 210	28.1	1.73	0.0003	> 210	58.7	15
Cn1ncc(-c2ccncc2)c1-c1ccc(OCc2cc(OCCF)c3ccccc3n2)cc1	> 210	> 210	> 210	5.61	1.02	0.00116	> 210	3.77	3.72
Cn1cc(-c2ccncc2)c(-c2ccc(OCc3ccc4cc(F)ccc4n3)cc2)n1	> 210	> 210	> 210	23.9	2.55	0.00029	> 210	38.5	2.33
Cn1cc(-c2ccncc2)c(-c2ccc(OCc3cc(OCCOCCOCCF)c4ccccc4n3)cc2)n1	> 210	> 210	> 210	61.9	1.58	0.00024	> 210	116	1.57
Cn1cc(-c2ccncc2)c(-c2ccc(OCc3cc(-n4cc(CCF)nn4)c4ccccc4n3)cc2)n1	> 210	> 210	> 210	3.56	18.3	0.00307	> 210	4.51	1.57
Cn1cc(-c2ccncc2)c(-c2ccc(OCc3cc(OCCOCCOCCOCCF)c4ccccc4n3)cc2)n1	> 210	> 210	> 210	29.6	10.3	0.00033	> 210	144	9.89
Cn1cc(-c2ccncc2)c(-c2ccc(OCc3cc(CCCF)c4ccccc4n3)cc2)n1	> 210	> 210	> 210	19.1	0.38	0.0018	> 210	21.9	0.46
